Measured values from ChEMBL document CHEMBL4304827, “Design, synthesis and evaluation of structurally diverse chrysin-chromene-spirooxindole hybrids as anticancer agents” (Bioorg Med Chem, 2019).
pIC50: −log10 of the molar value. The source made the active and inactive calls. No cut-off for these calls is given here.

How the values were obtained:
A549 [1] = assay: Induction of apoptosis in human A549 cells assessed as increase in caspase 8 activity incubated for 24 hrs by colorimetry; format: functional, cell-based
Method in brief: (§1)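 A549 cells were plated at 3 × 10^5/well and cultured 12 h, then treated with various concentrations for 24 h. Cells were lysed on ice for 60 min. Lysate containing 200 μg protein was incubated with caspase-3, -8 or -9 colorimetric substrate at 37 °C for 4 h in the dark, and A405 was read. Activation = (treated − blank)/(control − blank). Mean ± SD, ≥3 experiments.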

A549 [2] = assay: Induction of apoptosis in human A549 cells assessed as downregulation of MDM2 protein expression incubated for 24 hrs by Western blot analysis; format: functional, cell-based
Method in brief: (§2)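 A549 cells were treated with various concentrations for 24 h and lysed in RIPA buffer with 1 mM PMSF. Protein (20 μg) was resolved on 8-12% SDS-PAGE and transferred to PVDF. Membranes were blocked in 5% milk and probed with primary antibodies overnight at 4 °C, then with anti-rabbit secondary. Bands were quantified by densitometry. Mean ± SD, ≥3 experiments.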

A549 [3] = assay: Induction of apoptosis in human A549 cells assessed as upregulation of p53 protein expression incubated for 24 hrs by Western blot analysis; format: functional, cell-based; method in brief: as §2
A549 [4] = assay: Induction of apoptosis in human A549 cells assessed as increase in caspase 9 activity at 100 uM incubated for 24 hrs by colorimetry relative to control; format: functional; method in brief: as §1
A549 [5] = assay: Antiproliferative activity against human A549 cells assessed as reduction in cell proliferation incubated for 48 hrs by MTT assay; format: functional, cell-based; conditions: A549, 48 h
Method in brief: (§3)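 Log-phase cells were plated at 5 × 10^3/well in RPMI-1640 with 10% FBS and cultured 24 h. Compounds were added at graded concentrations (DMSO <0.1%) for 48 h. MTT (5 mg/mL) was added for about 4 h, formazan was dissolved in DMSO and A490 was read. IC50 was calculated from ≥3 independent experiments and reported as mean ± SD. Chrysin served as positive control.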

A549 [6] = assay: Induction of apoptosis in human A549 cells assessed as early apoptotic cells at 50 uM incubated for 24 hrs by annexin V FITC and PI staining based flow cytometry (reference value: 0.53%); format: functional
A549 [7] = assay: Induction of apoptosis in human A549 cells assessed as downregulation of 5-Lox protein expression at 10 uM by Western blot analysis; format: functional, cell-based; conditions: TDE = time-dependent effect
Method in brief: (§4)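 A549 cells were exposed to 10 μM for different times and lysed in RIPA buffer with 1 mM PMSF. Protein (20 μg) was separated on 8-12% SDS-PAGE and transferred to PVDF. Membranes were blocked in 5% milk and incubated with primary antibodies overnight at 4 °C, then with anti-rabbit secondary. Bands were quantified by densitometry. Mean ± SD, ≥3 experiments.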

A549 [8] = assay: Induction of apoptosis in human A549 cells assessed as downregulation of 5-Lox protein expression incubated for 24 hrs by Western blot analysis; format: functional, cell-based; method in brief: as §2
A549 [9] = assay: Induction of apoptosis in human A549 cells assessed as late apoptotic cells at 5 uM incubated for 24 hrs by annexin V FITC and PI staining based flow cytometry (reference value: 1.32%); format: functional
A549 [10] = assay: Induction of apoptosis in human A549 cells assessed as late apoptotic cells at 50 uM incubated for 24 hrs by annexin V FITC and PI staining based flow cytometry (reference value: 1.32%); format: functional
A549 [11] = assay: Induction of apoptosis in human A549 cells assessed as compromised cell membrane boundaries at 5 to 20 uM incubated for 24 hrs by PI staining based fluorescence microscopy; format: functional
Method in brief: (§5)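 A549 cells were plated at 3 × 10^5/well and cultured 12 h, then exposed to various concentrations for 24 h. Morphology was observed by microscopy. AO-EB stain (1 mg/mL each, in PBS) was applied for 10 min at room temperature in the dark. Harvested cells were stained with PI for 15 min at room temperature in the dark, then washed. Both stains were examined by fluorescence microscopy.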

A549 [12] = assay: Induction of apoptosis in human A549 cells incubated for 24 hrs by annexin V FITC and PI staining based flow cytometry; format: functional, cell-based
A549 [13] = assay: Induction of apoptosis in human A549 cells assessed as upregulation of Cyt c protein expression at 10 uM by Western blot analysis; format: functional, cell-based; conditions: TDE = time-dependent effect; method in brief: as §4
A549 [14] = assay: Induction of apoptosis in human A549 cells assessed as necrotic cells at 5 uM incubated for 24 hrs by annexin V FITC and PI staining based flow cytometry (reference value: 2.43%); format: functional
A549 [15] = assay: Induction of apoptosis in human A549 cells assessed as downregulation of Bcl2 protein expression incubated for 24 hrs by Western blot analysis; format: functional, cell-based; method in brief: as §2
A549 [16] = assay: Induction of apoptosis in human A549 cells assessed as necrotic cells at 25 uM incubated for 24 hrs by annexin V FITC and PI staining based flow cytometry (reference value: 2.43%); format: functional
MRC5 = assay: Cytotoxicity against human MRC5 cells assessed as reduction in cell proliferation incubated for 48 hrs by MTT assay; format: cell-based; conditions: MRC5, 48 h; method in brief: as §3
A549 [17] = assay: Induction of apoptosis in human A549 cells assessed as morphological changes by measuring rounded cells with weak adhesion incubated for 24 hrs; format: functional, cell-based; method in brief: as §5
A549 [18] = assay: Induction of apoptosis in human A549 cells assessed as downregulation of MDM2 protein expression at 10 uM by Western blot analysis; format: functional, cell-based; conditions: TDE = time-dependent effect; method in brief: as §4
NCI-H1299 = assay: Antiproliferative activity against human H1299 cells assessed as reduction in cell proliferation incubated for 48 hrs by MTT assay; format: functional, cell-based; conditions: NCI-H1299, 48 h; method in brief: as §3
A549 [19] = assay: Induction of apoptosis in human A549 cells assessed as upregulation of p53 protein expression at 10 uM by Western blot analysis; format: functional, cell-based; conditions: TDE = time-dependent effect; method in brief: as §4
A549 [20] = assay: Induction of ROS production in human A549 cells incubated for 24 hrs by DCFH-DA staining based fluorescence microscopy; format: functional, cell-based
Method in brief: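 A549 cells were plated at 3 × 10^5/well and cultured 12 h, then treated with various concentrations for 24 h. They were washed in serum-free medium and loaded with DCFH-DA (10 μM) for 20 min at 37 °C in the dark. DCF fluorescence was imaged by fluorescence microscopy.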

A549 [21] = assay: Induction of apoptosis in human A549 cells assessed as downregulation of Akt protein expression at 10 uM by Western blot analysis; format: functional, cell-based; conditions: TDE = time-dependent effect; method in brief: as §4
A549 [22] = assay: Induction of apoptosis in human A549 cells assessed as viable cells at 5 uM incubated for 24 hrs by annexin V FITC and PI staining based flow cytometry (reference value: 95.7%); format: functional; conditions: A549, 24 h, read-out: Activity
A549 [23] = assay: Induction of apoptosis in human A549 cells assessed as chromatin shrinkage and apoptotic body formation at higher concentrations incubated for 24 hrs by AO-EB staining based fluorescence microscopy; format: functional, cell-based; method in brief: as §5
A549 [24] = assay: Induction of apoptosis in human A549 cells assessed as upregulation of Bax protein expression incubated for 24 hrs by Western blot analysis; format: functional, cell-based; method in brief: as §2
A549 [25] = assay: Induction of apoptosis in human A549 cells assessed as downregulation of Akt protein expression incubated for 24 hrs by Western blot analysis; format: functional, cell-based; method in brief: as §2
PC-3 = assay: Antiproliferative activity against human PC3 cells assessed as reduction in cell proliferation incubated for 48 hrs by MTT assay; format: functional, cell-based; conditions: PC-3, 48 h; method in brief: as §3

Compound: CN1C(=O)C2(C(C#N)=C(N)Oc3cc4oc(-c5ccccc5)cc(=O)c4c(O)c32)c2cc(Br)ccc21 (stereo not drawn)
- Activity (A549 [1]): Dose-dependent effect
- inhibition (A549 [2]): Dose-dependent effect
- Activity (A549 [3]): Dose-dependent effect
- fold change (FC) (A549 [4]): 1.81
- pIC50 (A549 [5]): 5.50
- Activity (A549 [6]): 9.33%
- inhibition (A549 [7]): Tde
- inhibition (A549 [8]): Dose-dependent effect
- Activity (A549 [9]): 6.73%
- Activity (A549 [10]): 24.8%
- Activity (A549 [11]): Active
- Activity (A549 [12]): Dose-dependent effect
- Activity (A549 [13]): Tde
- Activity (A549 [14]): 0.732%
- inhibition (A549 [15]): Dose-dependent effect
- Activity (A549 [16]): 2.97%
- pIC50 (MRC5): < 4.00
- Activity (A549 [17]): Dose-dependent effect
- inhibition (A549 [18]): Tde
- pIC50 (NCI-H1299): 5.12
- Activity (A549 [19]): Tde
- Activity (A549 [20]): Dose-dependent effect
- inhibition (A549 [21]): Tde
- viability at 5 µM (A549 [22]): 85%
- Activity (A549 [23]): Active
- Activity (A549 [24]): Dose-dependent effect
- inhibition (A549 [25]): Dose-dependent effect
- pIC50 (PC-3): 4.69
